Columns and labels:
Assay type in all cases: functional, cell-based
Huh-7 = experiment: Cytostatic activity against human HuH7 cells assessed as inhibition of cell proliferation after 96 hrs by coulter counting analysis; settings: Huh-7, 96 h
Method in brief: (§1)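 Anti-proliferative testing extended to human kidney Caki-1 and human liver Huh-7 tumour cells. The value reported is the IC50, the concentration that inhibits tumour cell growth by 50%.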

HeLa = experiment: Cytostatic activity against human HeLa cells assessed as inhibition of cell proliferation after 72 hrs by coulter counting analysis; settings: Homo sapiens, HeLa, 72 h
Method in brief: (§2)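 Anti-proliferative screen in murine leukemia L1210, human T-lymphocyte CEM and human cervix carcinoma HeLa cultures. The value reported is the IC50, the concentration that inhibits cell proliferation by 50%.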

CCRF-CEM = experiment: Cytostatic activity against human CEM cells assessed as inhibition of cell proliferation after 72 hrs by coulter counting analysis; settings: Homo sapiens, CCRF-CEM, 72 h; method in brief: as §2
CAKI-1 = experiment: Cytostatic activity against human Caki1 cells assessed as inhibition of cell proliferation after 96 hrs by coulter counting analysis; settings: CAKI-1, 96 h; method in brief: as §1
L1210 = experiment: Cytostatic activity against mouse L1210 cells assessed as inhibition of cell proliferation after 48 hrs by coulter counting analysis; settings: Mus musculus, L1210, 48 h; method in brief: as §2

Compound | IC50 (Huh-7) | IC50 (HeLa) | IC50 (CCRF-CEM) | IC50 (CAKI-1) | IC50 (L1210)
CCC(C)N(C(=O)[C@H](CC(=O)OC)NC(=O)OCc1ccccc1)C1(C(=O)NCc2ccccc2)CCN(Cc2ccccc2)CC1 (stereo not given in full) | 6.4 µM | 4.3 µM | 4.5 µM | 8.7 µM | 5.3 µM
COC(=O)C[C@H](NC(=O)OC(C)(C)C)C(=O)N(CC(=O)OC)C1(C(=O)NCc2ccccc2)CCN(Cc2ccccc2)CC1 | – | 32 µM | 46 µM | – | 49 µM
CCC(C)N(C(=O)[C@@H](N)Cc1ccccc1)C1(C(=O)NCc2ccccc2)CCN(Cc2ccccc2)CC1 (stereo not given in full) | – | 90 µM | 99 µM | – | 81 µM
CNC(=O)C[C@H](NC(=O)OC(C)(C)C)C(=O)N(Cc1ccccc1)C1(C(=O)NCc2ccccc2)CCN(Cc2ccccc2)CC1 | – | 84 µM | 63 µM | – | 94 µM
COC(=O)CNC(=O)C1(N(Cc2ccccc2)C(=O)[C@H](CC(=O)OC)NC(=O)OC(C)(C)C)CCN(Cc2ccccc2)CC1 | – | 227 µM | 109 µM | – | 123 µM
COC(=O)C[C@H](NC(=O)OC(C)(C)C)C(=O)N(Cc1ccccc1)C1(C(=O)NCc2ccccc2)CCNCC1 | – | > 167 µM | 124 µM | – | > 200 µM
COC(=O)C[C@H](NC(=O)OC(C)(C)C)C(=O)N(Cc1cc(OC)c(OC)c(OC)c1)C1(C(=O)NCc2ccccc2)CCN(Cc2ccccc2)CC1 | – | 22 µM | 23 µM | – | 31 µM
CC(C)(C)NC(=O)C1(N(C(=O)[C@H](Cc2ccccc2)NC(=O)OCc2ccccc2)C2CC2)CCN(C(=O)OC(C)(C)C)CC1 | – | 148 µM | 15 µM | – | 17 µM
COC(=O)C[C@H](NC(=O)OCc1ccccc1)C(=O)N(Cc1ccccc1)C1(C(=O)NCc2ccccc2)CCN(Cc2ccccc2)CC1 | – | 14 µM | 4.5 µM | – | 5.8 µM
CCCCNC(=O)C1(N(Cc2ccccc2)C(=O)[C@H](CC(=O)OC)NC(=O)OC(C)(C)C)CCN(Cc2ccccc2)CC1 | – | 36 µM | 28 µM | – | 24 µM
COC(=O)C[C@H](NC(=O)OC(C)(C)C)C(=O)N(Cc1ccc(F)cc1)C1(C(=O)NCc2ccccc2)CCN(Cc2ccccc2)CC1 | – | 19 µM | 16 µM | – | 22 µM
COC(=O)C[C@H](NC(=O)OC(C)(C)C)C(=O)N(C1CC1)C1(C(=O)NCc2ccccc2)CCN(Cc2ccccc2)CC1 | – | 7.9 µM | 6.7 µM | – | 14 µM
CC(C)(C)NC(=O)C1(N(C(=O)[C@H](Cc2ccccc2)NC(=O)OC(C)(C)C)C2CC2)CCN(C(=O)OC(C)(C)C)CC1 | – | 20 µM | 19 µM | – | 14 µM
COC(=O)C[C@H](NC(=O)OC(C)(C)C)C(=O)NC1(C(=O)NCc2ccccc2)CCN(Cc2ccccc2)CC1 | – | 24 µM | 25 µM | – | 23 µM
COC(=O)C[C@H](N)C(=O)N(Cc1ccccc1)C1(C(=O)NCc2ccccc2)CCN(Cc2ccccc2)CC1 | – | 100 µM | 104 µM | – | 90 µM
O=C(N[C@@H](Cc1ccccc1)C(=O)N(Cc1ccccc1)C1(C(=O)NCc2ccccc2)CCN(Cc2ccccc2)CC1)Oc1ccccc1 | – | 17 µM | 9 µM | – | 3.5 µM
CC[C@H](C)[C@H](NC(=O)OCc1ccccc1)C(=O)N(C1CC1)C1(C(=O)NCc2ccccc2)CCN(Cc2ccccc2)CC1 | – | 30 µM | 16 µM | – | 11 µM
COC(=O)C[C@H](NC(=O)OC(C)(C)C)C(=O)N(Cc1ccccc1)C1(C(=O)NC2CCCCC2)CCN(Cc2ccccc2)CC1 | – | 21 µM | 20 µM | – | 19 µM
CC(C)(C)OC(=O)N[C@@H](Cc1c[nH]c2ccccc12)C(=O)N(Cc1ccccc1)C1(C(=O)NCc2ccccc2)CCN(Cc2ccccc2)CC1 | 6.6 µM | 5.9 µM | 5.9 µM | 14 µM | 4.6 µM
CC(C)(C)OC(=O)N[C@@H](CC(N)=O)C(=O)N(Cc1ccccc1)C1(C(=O)NCc2ccccc2)CCN(Cc2ccccc2)CC1 | – | 25 µM | 26 µM | – | 27 µM
CCC(C)N(C(=O)[C@@H](NC(=O)OCc1ccccc1)[C@@H](C)CC)C1(C(=O)NCc2ccccc2)CCN(Cc2ccccc2)CC1 (stereo not given in full) | – | 119 µM | 111 µM | – | 83 µM
CC[C@@H](C)[C@H](NC(=O)OCc1ccccc1)C(=O)N(Cc1ccccc1)C1(C(=O)NCc2ccccc2)CCN(C(=O)OC(C)(C)C)CC1 | – | 11 µM | 6.8 µM | – | 5.1 µM
C=CCOC(=O)N1CCC(C(=O)NCc2ccccc2)(N(Cc2ccccc2)C(=O)[C@H](Cc2ccccc2)NC(=O)OC(C)(C)C)CC1 | 8.1 µM | 7 µM | 4.7 µM | 12 µM | 4.2 µM
